Most compounds without a hit are left out; they make up all but 2.4% or so of the library.
Hck Nef HTS – human Hck-Nef kinase inhibition | P08631 | Recombinant Hck-YEEI plus Nef, Z-Lyte FRET kinase assay | inhibition, % at 20 µM | 220,000 tested, 0.68% active | AID 463187;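 active means Hck-Nef kinase inhibition above about 50%, limit read from the data; inactive means inhibition below that limit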
L929 necroptosis – blocks zVAD induced death of L929 cells | L929 zVAD necroptosis rescue, ATP luminescence, 24 h; with zVAD 60 µM | viability rescue, % at 10 µM | 220,000 tested, 0.38% active | AID 1377;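 active means activation, scaled between plate controls, above about 75%, limit read from the data; inactive means activation under that limit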
Dynein cargo inh – blocks dynein driven cargo transport along microtubules; AID 1381; z-score, hits read low; 3617.4 mouse cells, GR-EGFP nuclear translocation imaging; test concentration mostly 20 µM; stimulated with dexamethasone, 1 µM; active compounds read low; 220,000 tested, 0.47% active;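 active means plate z-score of nuclear minus cytoplasmic receptor signal below a set negative limit, without overly bright fluorescence or cell loss, cut at about -3.5 in these data, passing the limit was not always enough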;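 further: z-score of nuclear minus cytoplasmic ring GR-EGFP intensity difference per well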
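Buffer or medium: Induction medium lacking tetracycline, stripped serum | Also added: Dexamethasone agonist, 1.0 µM final, for 30 min | Timing: 48 h induction, 1 h compound, 30 min dex at 37 °C | Detection: Formaldehyde fixation, Hoechst nuclear stain, 10x automated fluorescence imaging | Measure: Nuclear versus cytoplasmic GR-EGFP signal, averaged per well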
MDM2 E3 inh – Mdm2 E3 ligase (human) inhibition; cell-based MDM2 ubiquitination luciferase reporter, 2 h; 0 = plate control, 100 = twice control, blank-subtracted; signal enhancement, % at 5 µM; Q00987; 210,000 tested, 0.11% active;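 active means signal enhancement of 30% or more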;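 further: luminescence tracks abundance of the self-degrading MDM2-luciferase fusion protein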
Target sequence (Q00987 whole entry, looked up, the tested form may be a part): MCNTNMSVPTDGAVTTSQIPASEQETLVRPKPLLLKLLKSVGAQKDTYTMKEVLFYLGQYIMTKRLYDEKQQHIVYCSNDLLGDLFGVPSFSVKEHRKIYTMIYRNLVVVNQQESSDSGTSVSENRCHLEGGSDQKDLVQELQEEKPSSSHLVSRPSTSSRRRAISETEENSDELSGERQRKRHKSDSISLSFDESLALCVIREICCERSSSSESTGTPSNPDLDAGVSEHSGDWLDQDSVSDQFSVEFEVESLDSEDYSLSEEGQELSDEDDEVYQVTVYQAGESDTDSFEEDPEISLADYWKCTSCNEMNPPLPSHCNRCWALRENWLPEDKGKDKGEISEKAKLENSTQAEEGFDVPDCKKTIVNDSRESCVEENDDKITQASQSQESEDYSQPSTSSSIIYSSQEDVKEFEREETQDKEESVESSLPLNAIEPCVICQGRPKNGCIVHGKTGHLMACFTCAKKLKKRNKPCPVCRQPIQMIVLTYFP
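Material: Stable MDM2–luciferase fusion reporter cells | Amount: 2000 cells seeded into each well | Dosing: One concentration, 5 µM, with 0.2% DMSO | Incubation: 4 h cell settling then 2 h compound exposure, 37 °C | Measured by: Luciferase luminescence | Read-out basis: % enhancement relative to plate controls after blank subtraction | Benchmarks: Control and blank well means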
Autophagy HCS – modulators of autophagy; MEF GFP-LC3 puncta imaging; test concentration mostly 10 µM; calls only at 10 µM (by protocol); 190,000 tested, 0.98% active; AID 463193;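 active means percentage of spot-positive cells more than 3 SD above its plate mean, without a fluorescence outlier flag or 80% toxicity; inconclusive means no clear call, values can overlap the other calls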
TNF necrop inh – inhibitors of TNF-alpha induced necroptosis in Jurkat FADD-/- cells; Jurkat FADD-/- TNF necroptosis rescue, ATP luminescence, 24 h; 0 = TNF only, 100 = no-TNF cells; activation (protection from cell death), % at 10 µM; 220,000 tested, 0.068% active;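 active means activation, meaning protection from cell death, of at least 50% relative to plate controls; inactive means activation below 50%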;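 further: necroptosis triggered by 40 ng/mL TNF-alpha added together with compound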
Dynein confirm – dynein cargo transport inhibition, confirmation; calls only at 20 µM; shares compounds with Dynein cargo inh; 3617.4 GR-EGFP nuclear translocation imaging, dexamethasone-induced; 1,000 tested, 69% active; AID 463116;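 active means inhibition of receptor movement into the nucleus at or above a set limit in both runs, with normal cell brightness and cell count; inconclusive means limit reached in only one run, brightness and count normal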;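 further: dexamethasone at 1 µM final in well for 30 min; nuclear minus cytoplasmic GR-EGFP mean intensity difference in channel 2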
Large screens that a line does not name were inactive (follow-up assays come after a bar, where shown).

Cc1ccc(-c2cc(C(F)F)nc(S(C)(=O)=O)n2)cc1	Dynein cargo inh -4.5 | Dynein confirm active
CC1(C)CC(=O)C2=C(C1)OC1=C(C(=O)CC(C)(C)C1)C2c1ccc(O)cc1O	none | Dynein confirm active
CCOC(=O)CNC(=O)C(NC(=O)C1CCC(C)CC1)C(C)CC (configuration not stated)	none
Cc1cccn2c(=O)c(C=O)c(Cl)nc12	Dynein cargo inh -5.9 (no result: Autophagy HCS) | Dynein confirm active
O=C(NCc1cccnc1)/C(=C\c1ccc(-c2ccc(Br)cc2)o1)S(=O)(=O)c1ccccc1	Dynein cargo inh -4.6 | Dynein confirm active
Nc1c(C(=O)c2ccccc2)sc2nsc(SCCN3CCCC3)c12	none (no result: Autophagy HCS) | Dynein confirm inactive
CC(C)(C)C1=NN=C2c3ccccc3C(=O)C21 (configuration not stated)	none (no result: Autophagy HCS)
O=[N+]([O-])c1ccc(Sc2ncccn2)c([N+](=O)[O-])c1	Dynein cargo inh -4.8 (no result: Autophagy HCS) | Dynein confirm inactive
Cc1ccc(C(=O)N/C(=C\c2cn(-c3ccccc3)nc2-c2ccccc2)C(=O)N2CCOCC2)cc1	none
COCC1CCCN(Cc2cn(-c3ccccc3)nc2-c2ccc3c(c2)OCO3)C1 (configuration not stated)	none
CC(C)CC(NC(=O)c1ccc(C#CC(C)(C)O)s1)C(=O)O (configuration not stated)	none
N#CC(C#N)=C1C=CC=CN1/C(=C\c1ccco1)C(=O)c1ccc(Br)cc1	Dynein cargo inh -4.8, TNF necrop inh 62 | Dynein confirm active
CN1C2=NCCN2C(=O)c2cc(Cl)ccc21	none (no result: Autophagy HCS)
O=C(CCl)N(c1ccc(Cl)cc1)c1c[nH]c2ccccc12	Dynein cargo inh -5.3 | Dynein confirm active
Fc1ccc(-n2cc(-c3ccccc3)c3c(N4CCOCC4)ncnc32)cc1	none
CC(C)NC(=O)c1cc2cc([N+](=O)[O-])ccc2s1	none
CC1CCc2cc(F)ccc2N1C(=O)CCl (configuration not stated)	Dynein cargo inh -5.4 | Dynein confirm active
Cc1cccc(CS(=O)(=O)c2nnc([C@H](Cc3ccccc3)NC(=O)OC(C)(C)C)o2)c1	Dynein cargo inh -4.9 | Dynein confirm inactive
Cn1c(Cl)cnc1C1CC(=O)c2cc(Cl)ccc2O1 (configuration not stated)	Dynein cargo inh -5.9 | Dynein confirm inconclusive
O=C(COC(=O)C1CCN(S(=O)(=O)c2cccs2)CC1)Nc1ccc(F)cc1F	none (no result: Autophagy HCS)
O=C(NCc1ccc(Cl)cc1Cl)C(=O)N1CCCCC1	none
CCN(CC)c1ccc2cc(-c3nc4ccccc4n3C)c(=O)oc2c1	none
COC(=O)N/N=C(\C)c1ccc(OC(F)F)cc1OC(F)F	none
Cc1ccc(-c2cc(-c3ccccc3)nc(Cl)n2)cc1	none
COc1ccc(-c2cc(C(F)(F)F)nc(S(=O)(=O)CCCC(=O)Nc3cc(C)on3)n2)cc1OC	Dynein cargo inh -5 | Dynein confirm active
CCOC(=O)c1c(NC(=O)Nc2ccc(Cl)cc2)sc(C)c1C	none
N#Cc1c(C(F)(F)F)cc(-c2ccccc2)nc1SCc1nc(N)nc(N2CCOCC2)n1	Autophagy HCS active | Dynein confirm active
CCCN(CCC)S(=O)(=O)c1ccc(Cl)c([N+](=O)[O-])c1	Dynein cargo inh -3.5 | Dynein confirm inconclusive
COc1ccc(S(=O)(=O)Nc2ccc(O)c3ccccc23)cc1	Dynein cargo inh -3.7 | Dynein confirm inactive
CC(C)CCNC(=O)CCSCCC(=O)NCCC(C)C	none
COc1ccc2c(CC(=O)OCC(=O)Nc3sc4c(c3C#N)CCC(C)C4)coc2c1 (configuration not stated)	none (no result: MDM2 E3 inh)
CCc1nnc(NC(=O)c2ccc(S(=O)(=O)N3CCOCC3)cc2)s1	none
O=C(Cn1sc2ccccc2c1=O)NC12CC3CC(CC(C3)C1)C2	Dynein cargo inh -5.1 | Dynein confirm inactive
O=c1c(Cl)c(NCCCO)cnn1-c1nc2ccccc2[nH]1	Dynein cargo inh -4.2 | Dynein confirm active
CC(C)Sc1nnc(NC(=O)c2ccco2)s1	none
Nc1cccc2c1C(=O)N(C(=O)/C=C/c1ccc(F)cc1)C2=O	Dynein cargo inh -4.7 | Dynein confirm active
O=C1CCCCc2sc(Br)c([N+](=O)[O-])c2N1	Dynein cargo inh -6.5 (no result: Autophagy HCS) | Dynein confirm active
CCOC(=O)C(=Cc1ccc(-n2cncn2)cc1)C(=O)OCC	Dynein cargo inh -6.8 | Dynein confirm active
CCOC(=O)c1c(NC(=O)CSc2nnc(-c3cccnc3)o2)sc2c1CCC2	none
Nc1nc(-c2ccco2)c(-c2ccco2)s1	none
Cc1ccc(-n2ncc(Br)c(Br)c2=O)cc1	Dynein cargo inh -5.9, Autophagy HCS active | Dynein confirm active
Cc1ccc(OCCSc2nc(NC(C)C)nc(NC(C)C)n2)cc1	none (no result: L929 necroptosis)
CCn1c(-c2ccccc2)c(C(=O)CCl)c2ccccc21	none
Cc1ccc(/C=C2/C(=O)ON=C2c2ccccc2)o1	Dynein cargo inh -6 (no result: Autophagy HCS) | Dynein confirm active
COc1ccc(-n2nnnc2S(=O)(=O)Cc2ccc(C(=O)O)cc2)cc1	none
O=C1ON=C(c2ccc(Cl)cc2)/C1=C/c1ccc(O)cc1	Dynein cargo inh -5 | Dynein confirm active
O=C(c1cc(F)ccc1F)C1CCCN(C(=O)CCN2CCCCO2)C1 (configuration not stated)	none
CCCn1nc([N+](=O)[O-])c(C(C#N)c2nc3ccccc3s2)c(Cl)c1=O (configuration not stated)	Dynein cargo inh -5.1 | Dynein confirm active
O=C(Nc1cccc(S(=O)(=O)N2CCOCC2)c1)c1ccc2c(=O)n3c(nc2c1)CCCCC3	none
CCOC(=O)/C(=C/C=C1\Sc2cc(C)c(C)cc2N1CC)C(C)=O	none | Dynein confirm inactive
CC(C)N1C(=O)/C(=C/c2nc3ccccc3c(=O)n2-c2ccccc2)c2ccccc21	Dynein cargo inh -4.1 | Dynein confirm active
CC(C)N1CC2=C(OC(N)=C(C#N)C2c2cccnc2)/C(=C/c2cccnc2)C1 (configuration not stated)	none
Cc1ccc2c(c1)C1C=CCC1C(C(=O)O)N2 (configuration not stated)	none (no result: L929 necroptosis)

Screening data as filed in PubChem BioAssay.
